The term kcat denotes the maximal rate divided by the concentration of active sites. For orientation: Km means the substrate concentration at which the rate is half of its maximum. Usually kcat/Km stands for the turnover number divided by the Michaelis constant.

Series [1] addresses T1, Adenosylhomocysteinase (Thermotoga maritima (strain ATCC 43589 / MSB8 / DSM 3109 / JCM 10099)) (UniProt O51933).
T1 sequence (whole entry): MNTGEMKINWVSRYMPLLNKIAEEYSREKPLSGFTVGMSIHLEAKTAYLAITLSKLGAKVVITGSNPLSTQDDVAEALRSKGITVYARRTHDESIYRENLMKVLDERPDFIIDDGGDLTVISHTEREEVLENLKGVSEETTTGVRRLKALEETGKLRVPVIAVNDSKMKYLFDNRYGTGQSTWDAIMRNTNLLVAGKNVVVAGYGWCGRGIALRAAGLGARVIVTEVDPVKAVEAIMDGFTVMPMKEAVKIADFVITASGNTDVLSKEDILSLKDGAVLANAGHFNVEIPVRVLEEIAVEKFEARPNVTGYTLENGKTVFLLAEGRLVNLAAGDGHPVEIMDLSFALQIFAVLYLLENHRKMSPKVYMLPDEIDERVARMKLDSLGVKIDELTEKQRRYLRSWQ
In words: (§1) Activity of Thermotoga maritima S-adenosyl-L-homocysteine hydrolase Tm0172 assessed as homocysteine hydrolysis. The procedure, abridged:
(§2)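 Tm0172 expressed in E. coli (arabinose induction), heat-treated 65 °C and purified on chelating Sepharose as His-tagged protein. Assay: 100 mM HEPES pH 8.0, 1.0 mM DTNB, 1.0 mM EDTA, 13 μM Tm0172, substrate up to 10 mM, 30 °C. kcat and kcat/Km obtained by fitting initial velocities to the Michaelis–Menten equation.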

Substrate in series [2]: Nc1ncnc2c1ncn2[C@@H]1O[C@H](CSCC[C@H](N)C(=O)O)[C@@H](O)[C@H]1O
The series is described as §1. An outline of the steps:
as §2

Substrate in series [3]: Nc1ncnc2c1ncn2[C@@H]1O[C@H](CSCC[C@H](N)C(=O)O)[C@@H](O)[C@H]1O
In words: Ratio of Kcat to Km for Thermotoga maritima S-adenosyl-L-homocysteine hydrolase Tm0172 assessed as homocysteine hydrolysis. The procedure, abridged:
as §2

Substrate in series [4]: CSC[C@H]1O[C@@H](n2cnc3c(N)ncnc32)[C@H](O)[C@@H]1O
In words: (§3) Activity of Thermotoga maritima S-adenosyl-homocysteine deaminase Tm0936 assessed as ammonia production. The procedure, abridged:
(§4)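 Recombinant Tm0936 was expressed in E. coli, heat-treated at 65 °C, then purified by anion exchange and gel filtration (Zn-containing). Ammonia release was coupled to glutamate dehydrogenase, with NADH loss read at 340 nm. Assay: 100 mM HEPES pH 8.0, 7.4 mM α-ketoglutarate, 0.4 mM NADH, 6 units GDH, 30 °C. kcat and kcat/Km came from fitting initial velocities versus substrate concentration.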

Substrate in series [5]: C[S+](CC[C@H](N)C(=O)[O-])C[C@H]1O[C@@H](n2cnc3c(N)ncnc32)[C@H](O)[C@@H]1O
The description is as §3. An outline of the steps: as §4

Substrate in series [6]: Nc1ncnc2c1ncn2[C@@H]1O[C@H](CSCC[C@H](N)C(=O)O)[C@@H](O)[C@H]1O
The description is as §3. An outline of the steps: as §4

Substrate in series [7]: Nc1ncnc2c1ncn2[C@@H]1O[C@H](COP(=O)(O)O)[C@@H](O)[C@H]1O
The description is as §3. The procedure, abridged: as §4

Substrate in series [8]: Nc1ncnc2c1ncn2[C@@H]1O[C@H](CO)[C@@H](O)[C@H]1O
The description is as §3. The procedure, abridged:
as §4

Substrate in series [9]: CSC[C@H]1O[C@@H](n2cnc3c(N)ncnc32)[C@H](O)[C@@H]1O
Briefly: (§5) Ratio of Kcat to Km for Thermotoga maritima S-adenosyl-homocysteine deaminase Tm0936 assessed as ammonia production. The procedure, abridged: as §4

Substrate in series [10]: Nc1ncnc2c1ncn2[C@@H]1O[C@H](CSCC[C@H](N)C(=O)O)[C@@H](O)[C@H]1O
The series is described as §5. The procedure, abridged: as §4

Substrate in series [11]: Nc1ncnc2c1ncn2[C@@H]1O[C@H](CO)[C@@H](O)[C@H]1O
The description is as §5. The procedure, abridged: as §4

Turning to `Nc1ncnc2c1ncn2[C@@H]1O[C@H](CSCC[C@H](N)C(=O)O)[C@@H](O)[C@H]1O`, the turnover number (kcat) in series [1] is 0.004 s⁻¹.

B1: Adenosylhomocysteinase (Thermotoga maritima (strain ATCC 43589 / MSB8 / DSM 3109 / JCM 10099)), O51933 (protein)
chain: MNTGEMKINWVSRYMPLLNKIAEEYSREKPLSGFTVGMSIHLEAKTAYLAITLSKLGAKVVITGSNPLSTQDDVAEALRSKGITVYARRTHDESIYRENLMKVLDERPDFIIDDGGDLTVISHTEREEVLENLKGVSEETTTGVRRLKALEETGKLRVPVIAVNDSKMKYLFDNRYGTGQSTWDAIMRNTNLLVAGKNVVVAGYGWCGRGIALRAAGLGARVIVTEVDPVKAVEAIMDGFTVMPMKEAVKIADFVITASGNTDVLSKEDILSLKDGAVLANAGHFNVEIPVRVLEEIAVEKFEARPNVTGYTLENGKTVFLLAEGRLVNLAAGDGHPVEIMDLSFALQIFAVLYLLENHRKMSPKVYMLPDEIDERVARMKLDSLGVKIDELTEKQRRYLRSWQ
As to B1, the Km in series [2] stood at 21 µM. For the same molecule, in series [3], the kcat/Km was 1.1 10^2/M/s.

B2: 5-methylthioadenosine/S-adenosylhomocysteine deaminase (Thermotoga maritima (strain ATCC 43589 / MSB8 / DSM 3109 / JCM 10099)), Q9X034 (protein)
chain: MIIGNCLILKDFSSEPFWGAVEIENGTIKRVLQGEVKVDLDLSGKLVMPALFNTHTHAPMTLLRGVAEDLSFEEWLFSKVLPIEDRLTEKMAYYGTILAQMEMARHGIAGFVDMYFHEEWIAKAVRDFGMRALLTRGLVDSNGDDGGRLEENLKLYNEWNGFEGRIFVGFGPHSPYLCSEEYLKRVFDTAKSLNAPVTIHLYETSKEEYDLEDILNIGLKEVKTIAAHCVHLPERYFGVLKDIPFFVSHNPASNLKLGNGIAPVQRMIEHGMKVTLGTDGAASNNSLNLFFEMRLASLLQKAQNPRNLDVNTCLKMVTYDGAQAMGFKSGKIEEGWNADLVVIDLDLPEMFPVQNIKNHLVHAFSGEVFATMVAGKWIYFDGEYPTIDSEEVKRELARIEKELYSS
Consider B2, for which the Km in series [4] was found to be 44 µM; in [6] it was 210 µM; in series [8], 250 µM. Besides, the kcat in series [4] was 7.2 s⁻¹; in [5] it was 1 10^-3/s; in series [6], 12.2 s⁻¹; in series [7], 1 10^-3/s; in series [8], 2.3 s⁻¹. In addition, the kcat/Km was 1.5 10^5/M/s in series [9], 5.8 10^4/M/s in series [10] and 9.2 10^3/M/s in series [11].

The record behind these values is ChEMBL document CHEMBL1145524, “Structure-based activity prediction for an enzyme of unknown function” (Nature, 2007).
